14 molecules from ChEMBL document CHEMBL1138485, “Discovery of inducible nitric oxide synthase (iNOS) inhibitor development candidate KD7332, part 1: Identification of a novel, potent, and selective series of quinolinone iNOS dimerization inhibitors that are orally active in rodent pain models” (J Med Chem, 2009) can be followed below.

Each structure is given as a SMILES string. A value given as a limit tells only on which side of the number the result lay.

Sequence of Nitric oxide synthase, inducible (P35228 whole entry): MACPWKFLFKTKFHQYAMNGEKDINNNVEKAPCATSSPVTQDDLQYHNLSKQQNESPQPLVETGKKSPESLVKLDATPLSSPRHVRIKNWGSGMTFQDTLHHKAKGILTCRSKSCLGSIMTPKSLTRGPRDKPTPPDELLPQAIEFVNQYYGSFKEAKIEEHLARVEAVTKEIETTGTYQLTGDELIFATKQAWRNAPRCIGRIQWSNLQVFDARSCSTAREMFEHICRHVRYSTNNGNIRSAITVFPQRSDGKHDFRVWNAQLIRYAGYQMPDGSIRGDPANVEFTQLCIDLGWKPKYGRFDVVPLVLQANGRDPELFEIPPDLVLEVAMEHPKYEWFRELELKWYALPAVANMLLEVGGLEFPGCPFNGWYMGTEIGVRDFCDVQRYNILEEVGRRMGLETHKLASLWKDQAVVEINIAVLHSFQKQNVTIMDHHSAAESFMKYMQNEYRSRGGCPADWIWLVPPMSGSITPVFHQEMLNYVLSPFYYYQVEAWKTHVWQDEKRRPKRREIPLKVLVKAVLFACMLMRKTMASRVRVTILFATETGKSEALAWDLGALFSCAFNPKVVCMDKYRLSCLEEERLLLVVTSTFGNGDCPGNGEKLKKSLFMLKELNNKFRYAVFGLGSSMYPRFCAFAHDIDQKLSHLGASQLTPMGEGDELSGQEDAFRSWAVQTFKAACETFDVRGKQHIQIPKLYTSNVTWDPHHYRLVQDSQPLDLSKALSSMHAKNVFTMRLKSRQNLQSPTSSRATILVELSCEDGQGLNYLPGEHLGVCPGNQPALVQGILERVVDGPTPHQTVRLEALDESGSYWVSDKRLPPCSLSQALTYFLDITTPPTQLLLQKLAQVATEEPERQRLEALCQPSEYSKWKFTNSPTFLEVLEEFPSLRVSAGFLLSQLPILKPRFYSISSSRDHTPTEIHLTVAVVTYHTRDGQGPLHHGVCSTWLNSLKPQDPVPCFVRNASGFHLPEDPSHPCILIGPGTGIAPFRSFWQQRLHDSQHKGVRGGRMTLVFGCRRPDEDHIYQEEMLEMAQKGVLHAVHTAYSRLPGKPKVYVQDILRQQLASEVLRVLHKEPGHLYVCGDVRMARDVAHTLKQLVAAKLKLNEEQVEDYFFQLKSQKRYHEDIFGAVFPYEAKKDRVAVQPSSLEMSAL

The first assay has as its target Nitric oxide synthase, inducible (Homo sapiens, UniProt P35228). The experiment in a line: Inhibition of human iNOS expressed in HEK293 cells assessed as NO production by transient transfection assay. It is filed as cell-based. In a few lines:
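HEK293 cells grown to ~70% confluence in DMEM/10% FBS with pen/strep. Cells transiently transfected with 10 µg human or murine iNOS plasmid (Fugene 6), 4 h at 37 °C, 10% CO2. Trypsinized, plated at 5 × 10⁵ cells/mL and dosed at once; 1400W 100 µM final as positive control. After 18 h, NO read as DAN fluorescence (10 µg/mL, 20 min RT, then NaOH). EC50 from 3 runs, 10-point curves, n = 8/point.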
By EC50 is commonly meant the concentration needed to bring the measured effect to its halfway point. On to `Cc1ncsc1C(=O)N(Cc1cc(=O)oc2c(F)c(F)ccc12)c1cccc(Cl)c1`, for which the 50% effective concentration (EC50) was 0.84 µM.

Take `Cc1ccncc1C(=O)N(Cc1cc(=O)[nH]c2c(F)cccc12)c1cccc(Cl)c1`: the EC50 is 0.049 µM.

Consider `O=C(c1ccco1)N(Cc1cc(=O)[nH]c2ccccc12)c1ccccc1`, for which the concentration for a half-maximal effect (EC50) turned out to be 1.3 µM.

With `Cc1ncsc1C(=O)N(Cc1cc(=O)[nH]c2ccc(F)cc12)c1cccc(Cl)c1`, the EC50 worked out at 0.3 µM.

With `Cc1noc(C)c1C(=O)N(Cc1cc(=O)[nH]c2c(F)cccc12)c1cccc(Cl)c1`, the EC50 amounted to 0.016 µM.

Turning to `Cc1ncsc1C(=O)N(Cc1cc(=O)[nH]c2ccccc12)c1cccc(Cl)c1`, the 50% effective concentration (EC50) was 0.17 µM.

Take `Cc1ncsc1C(=O)N(Cc1cc(=O)[nH]c2cc(F)ccc12)c1cccc(Cl)c1`: the EC50 turned out to be 0.053 µM.

As to `Cc1ncsc1C(=O)N(Cc1cc(=O)[nH]c2c(F)cccc12)c1cccc(F)c1`, the EC50 is 0.062 µM.

With `Cc1ncsc1C(=O)N(Cc1cc(=O)[nH]c2c(F)cccc12)c1cccc(C#N)c1`, the 50% effective concentration (EC50) was determined as 0.056 µM.

`O=C(c1cncs1)N(Cc1cc(=O)[nH]c2c(F)cccc12)c1cccc(Cl)c1`: the EC50 came out at 0.053 µM.

On to `Cc1ncsc1C(=O)N(Cc1cc(=O)[nH]c2c(F)cccc12)c1ccc(Cl)cc1`, for which the EC50 was 0.24 µM.

On to `Cc1cccc(N(Cc2cc(=O)[nH]c3c(F)cccc23)C(=O)c2scnc2C)c1`, for which the EC50 is 0.1 µM.

Turning to `COc1cccc(N(Cc2cc(=O)[nH]c3c(F)cccc23)C(=O)c2scnc2C)c1`, the EC50 stood at 0.99 µM.

As to `Cc1ncsc1C(=O)N(Cc1cncc2c(F)c(F)ccc12)c1cccc(Cl)c1`, the EC50 turned out to be 0.2 µM.

The next assay concerns the target T1, Nitric oxide synthase 3 (Homo sapiens, UniProt P29474).
T1 sequence (P29474 whole entry): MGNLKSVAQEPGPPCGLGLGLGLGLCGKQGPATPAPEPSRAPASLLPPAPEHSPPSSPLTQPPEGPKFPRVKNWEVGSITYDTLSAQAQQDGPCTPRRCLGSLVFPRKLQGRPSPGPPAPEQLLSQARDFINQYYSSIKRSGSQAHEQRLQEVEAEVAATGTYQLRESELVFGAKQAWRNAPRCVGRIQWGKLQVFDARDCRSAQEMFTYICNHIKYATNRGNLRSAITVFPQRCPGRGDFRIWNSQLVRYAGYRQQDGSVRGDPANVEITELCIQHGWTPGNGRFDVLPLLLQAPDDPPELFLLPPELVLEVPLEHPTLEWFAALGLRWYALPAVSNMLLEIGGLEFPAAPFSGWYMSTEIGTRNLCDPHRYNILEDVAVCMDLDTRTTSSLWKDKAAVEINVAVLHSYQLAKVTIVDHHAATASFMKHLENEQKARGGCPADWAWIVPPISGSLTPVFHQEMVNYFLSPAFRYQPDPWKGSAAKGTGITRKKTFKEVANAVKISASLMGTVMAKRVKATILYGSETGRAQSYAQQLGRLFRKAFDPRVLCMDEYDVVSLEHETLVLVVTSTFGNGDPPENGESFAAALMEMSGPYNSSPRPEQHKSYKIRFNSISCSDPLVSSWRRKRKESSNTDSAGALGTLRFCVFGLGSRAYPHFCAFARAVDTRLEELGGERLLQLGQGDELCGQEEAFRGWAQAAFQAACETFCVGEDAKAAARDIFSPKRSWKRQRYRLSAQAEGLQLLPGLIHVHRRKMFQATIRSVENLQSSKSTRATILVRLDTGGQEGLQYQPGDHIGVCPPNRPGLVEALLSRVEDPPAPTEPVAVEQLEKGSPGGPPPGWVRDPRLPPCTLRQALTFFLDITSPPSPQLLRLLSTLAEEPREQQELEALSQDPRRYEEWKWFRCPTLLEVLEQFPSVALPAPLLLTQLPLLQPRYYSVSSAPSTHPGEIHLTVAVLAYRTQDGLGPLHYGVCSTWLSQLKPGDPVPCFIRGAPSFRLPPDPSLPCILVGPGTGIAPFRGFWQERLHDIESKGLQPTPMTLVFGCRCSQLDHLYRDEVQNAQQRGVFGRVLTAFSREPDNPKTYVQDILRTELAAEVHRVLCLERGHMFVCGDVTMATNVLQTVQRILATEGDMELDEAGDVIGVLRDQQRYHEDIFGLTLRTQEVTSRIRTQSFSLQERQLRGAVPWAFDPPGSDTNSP
Put plainly: Inhibition of human eNOS expressed in HEK293 cells assessed as NO production by transient transfection assay. In kind it is cell-based. In a few lines:
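HEK293 cells grown to ~70% confluence in DMEM/10% FBS with pen/strep, transfected with 15 µg human eNOS plasmid plus Fugene 6 (3:1 µL:µg), 4 h at 37 °C, 10% CO2. Cells replated at 5 × 10⁵/mL, compound added at once, 24 h incubation, then A23187 (83 nM final). After 18 h, NO read by DAN fluorescence.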
Regarding `Cc1ccncc1C(=O)N(Cc1cc(=O)[nH]c2c(F)cccc12)c1cccc(Cl)c1`, the EC50 stood at 41 µM.

For `O=C(c1ccco1)N(Cc1cc(=O)[nH]c2ccccc12)c1ccccc1`, the EC50 is more than 100 µM.

On to `Cc1ncsc1C(=O)N(Cc1cc(=O)[nH]c2ccc(F)cc12)c1cccc(Cl)c1`, for which the EC50 is more than 100 µM.

In the case of `Cc1noc(C)c1C(=O)N(Cc1cc(=O)[nH]c2c(F)cccc12)c1cccc(Cl)c1`, the concentration for a half-maximal effect (EC50) was found to be 6.8 µM.

Consider `Cc1ncsc1C(=O)N(Cc1cc(=O)[nH]c2ccccc12)c1cccc(Cl)c1`, for which the 50% effective concentration (EC50) was more than 100 µM.

As for `Cc1ncsc1C(=O)N(Cc1cc(=O)[nH]c2cc(F)ccc12)c1cccc(Cl)c1`, the half-maximal effective concentration (EC50) is 33 µM.

`Cc1ncsc1C(=O)N(Cc1cc(=O)[nH]c2c(F)cccc12)c1cccc(F)c1`: the EC50 came to 15 µM.

As for `Cc1ncsc1C(=O)N(Cc1cc(=O)[nH]c2c(F)cccc12)c1cccc(C#N)c1`, the 50% effective concentration (EC50) was more than 100 µM.

With `O=C(c1cncs1)N(Cc1cc(=O)[nH]c2c(F)cccc12)c1cccc(Cl)c1`, the EC50 is more than 100 µM.

Turning to `Cc1ncsc1C(=O)N(Cc1cc(=O)[nH]c2c(F)cccc12)c1ccc(Cl)cc1`, the half-maximal effective concentration (EC50) is more than 100 µM.

On to `Cc1cccc(N(Cc2cc(=O)[nH]c3c(F)cccc23)C(=O)c2scnc2C)c1`, for which the 50% effective concentration (EC50) was more than 100 µM.

Take `COc1cccc(N(Cc2cc(=O)[nH]c3c(F)cccc23)C(=O)c2scnc2C)c1`: the EC50 was more than 100 µM.

As for `Cc1ncsc1C(=O)N(Cc1cncc2c(F)c(F)ccc12)c1cccc(Cl)c1`, the concentration for a half-maximal effect (EC50) is 37 µM.

In another assay the target is T2, Nitric oxide synthase 1 (Homo sapiens, UniProt P29475). The experiment in a line: Inhibition of human nNOS expressed in HEK293 cells assessed as NO production by transient transfection assay. It is filed as cell-based.
T2 sequence (P29475 whole entry): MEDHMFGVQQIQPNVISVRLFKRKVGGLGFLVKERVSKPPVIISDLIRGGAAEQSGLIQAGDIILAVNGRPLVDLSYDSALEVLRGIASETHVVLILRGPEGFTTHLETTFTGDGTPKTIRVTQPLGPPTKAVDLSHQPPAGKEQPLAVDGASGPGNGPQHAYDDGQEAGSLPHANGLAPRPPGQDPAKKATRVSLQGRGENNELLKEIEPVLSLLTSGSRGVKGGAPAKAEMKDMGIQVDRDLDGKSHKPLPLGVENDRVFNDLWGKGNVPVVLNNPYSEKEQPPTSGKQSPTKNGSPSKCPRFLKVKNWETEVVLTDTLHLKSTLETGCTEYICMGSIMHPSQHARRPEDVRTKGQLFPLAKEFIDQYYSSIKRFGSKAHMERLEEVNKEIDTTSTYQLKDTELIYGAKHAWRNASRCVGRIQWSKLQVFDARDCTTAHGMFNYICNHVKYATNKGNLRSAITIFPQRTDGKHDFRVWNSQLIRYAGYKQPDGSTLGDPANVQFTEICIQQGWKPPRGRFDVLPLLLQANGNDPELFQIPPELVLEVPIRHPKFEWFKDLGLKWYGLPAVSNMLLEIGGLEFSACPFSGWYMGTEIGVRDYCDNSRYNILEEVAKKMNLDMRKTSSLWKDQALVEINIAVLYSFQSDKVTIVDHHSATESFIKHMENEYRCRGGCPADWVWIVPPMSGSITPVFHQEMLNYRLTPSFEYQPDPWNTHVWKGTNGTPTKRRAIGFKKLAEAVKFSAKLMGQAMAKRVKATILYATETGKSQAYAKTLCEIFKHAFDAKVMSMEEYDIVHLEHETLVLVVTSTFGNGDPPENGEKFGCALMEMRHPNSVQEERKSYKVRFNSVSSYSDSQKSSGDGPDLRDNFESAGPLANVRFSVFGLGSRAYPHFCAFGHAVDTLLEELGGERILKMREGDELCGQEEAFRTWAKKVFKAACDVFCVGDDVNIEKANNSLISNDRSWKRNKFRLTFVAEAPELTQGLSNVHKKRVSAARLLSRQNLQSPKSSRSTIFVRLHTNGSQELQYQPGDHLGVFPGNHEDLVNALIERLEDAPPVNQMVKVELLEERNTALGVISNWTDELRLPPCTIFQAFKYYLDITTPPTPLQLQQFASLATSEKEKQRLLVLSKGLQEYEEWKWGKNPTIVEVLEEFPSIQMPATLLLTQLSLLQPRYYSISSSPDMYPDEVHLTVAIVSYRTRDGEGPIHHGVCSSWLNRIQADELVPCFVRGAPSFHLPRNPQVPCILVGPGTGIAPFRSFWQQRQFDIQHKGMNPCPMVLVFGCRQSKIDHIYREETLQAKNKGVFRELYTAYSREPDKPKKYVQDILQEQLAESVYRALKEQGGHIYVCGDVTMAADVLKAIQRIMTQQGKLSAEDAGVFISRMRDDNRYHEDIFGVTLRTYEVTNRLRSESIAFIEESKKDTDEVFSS
As for `Cc1ccncc1C(=O)N(Cc1cc(=O)[nH]c2c(F)cccc12)c1cccc(Cl)c1`, the 50% effective concentration (EC50) worked out at 2.2 µM.

Turning to `O=C(c1ccco1)N(Cc1cc(=O)[nH]c2ccccc12)c1ccccc1`, the EC50 was more than 10 µM.

As for `Cc1ncsc1C(=O)N(Cc1cc(=O)[nH]c2ccc(F)cc12)c1cccc(Cl)c1`, the EC50 is more than 10 µM.

As for `Cc1noc(C)c1C(=O)N(Cc1cc(=O)[nH]c2c(F)cccc12)c1cccc(Cl)c1`, the concentration giving a half-maximal response (EC50) came to 0.5 µM.

Take `Cc1ncsc1C(=O)N(Cc1cc(=O)[nH]c2ccccc12)c1cccc(Cl)c1`: the 50% effective concentration (EC50) is more than 10 µM.

Consider `Cc1ncsc1C(=O)N(Cc1cc(=O)[nH]c2cc(F)ccc12)c1cccc(Cl)c1`, for which the EC50 was 3.4 µM.

Consider `Cc1ncsc1C(=O)N(Cc1cc(=O)[nH]c2c(F)cccc12)c1cccc(C#N)c1`, for which the EC50 stood at 2.7 µM.

With `Cc1ncsc1C(=O)N(Cc1cc(=O)[nH]c2c(F)cccc12)c1ccc(Cl)cc1`, the concentration for a half-maximal effect (EC50) is more than 10 µM.

As to `Cc1cccc(N(Cc2cc(=O)[nH]c3c(F)cccc23)C(=O)c2scnc2C)c1`, the EC50 was more than 10 µM.

As to `COc1cccc(N(Cc2cc(=O)[nH]c3c(F)cccc23)C(=O)c2scnc2C)c1`, the EC50 was more than 10 µM.

As for `Cc1ncsc1C(=O)N(Cc1cncc2c(F)c(F)ccc12)c1cccc(Cl)c1`, the EC50 was more than 10 µM.

In another assay the target is T3, Nitric oxide synthase 3 (Homo sapiens) (UniProt P29474).
T3 sequence (whole entry): T1 sequence (P29474 whole entry)
Put plainly: Inhibition of human eNOS expressed in HEK293 cells assessed as NO production at 100 uM by transient transfection assay relative to BBS-4. It is filed as cell-based. The method, boiled down: (§1)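 HEK293 cells transiently transfected with human eNOS (15 µg plasmid) or nNOS (10 µg plasmid), Fugene 6 at 3:1 µL:µg, 4 h at 37 °C, 10% CO2. Plated at 5 × 10⁵ cells/mL with compound; SEITU 100 µM final as positive control. After 24 h, activated with A23187 (83 nM final, eNOS) or ionomycin (30 µM final, nNOS). After 18 h more, NO read by DAN fluorescence. Inhibition is relative to the maximal inhibition by the control dimerization inhibitor. 3 runs, 10-point curves, n = 3/point.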
A word on the inhibition: it is the relative decrease from the control value, in per cent. Take `O=C(c1ccco1)N(Cc1cc(=O)[nH]c2ccccc12)c1ccccc1`: the inhibition is less than 50%.

Take `Cc1ncsc1C(=O)N(Cc1cc(=O)[nH]c2ccc(F)cc12)c1cccc(Cl)c1`: the inhibition was less than 50%.

Regarding `Cc1ncsc1C(=O)N(Cc1cc(=O)[nH]c2ccccc12)c1cccc(Cl)c1`, the inhibition was less than 50%.

For the molecule `Cc1ncsc1C(=O)N(Cc1cc(=O)[nH]c2c(F)cccc12)c1cccc(C#N)c1`, the inhibition is less than 50%.

Consider `O=C(c1cncs1)N(Cc1cc(=O)[nH]c2c(F)cccc12)c1cccc(Cl)c1`, for which the inhibition was less than 50%.

With `Cc1ncsc1C(=O)N(Cc1cc(=O)[nH]c2c(F)cccc12)c1ccc(Cl)cc1`, the inhibition is less than 50%.

Regarding `Cc1cccc(N(Cc2cc(=O)[nH]c3c(F)cccc23)C(=O)c2scnc2C)c1`, the inhibition was less than 50%.

Turning to `COc1cccc(N(Cc2cc(=O)[nH]c3c(F)cccc23)C(=O)c2scnc2C)c1`, the inhibition is less than 50%.

In a further assay the target is T2, Nitric oxide synthase 1. Put plainly: Inhibition of human nNOS expressed in HEK293 cells assessed as NO production at 10 uM by transient transfection assay relative to BBS-4. It is filed as cell-based. The method, boiled down: as §1
Turning to `O=C(c1ccco1)N(Cc1cc(=O)[nH]c2ccccc12)c1ccccc1`, the inhibition is less than 50%.

Regarding `Cc1ncsc1C(=O)N(Cc1cc(=O)[nH]c2ccc(F)cc12)c1cccc(Cl)c1`, the inhibition is less than 50%.

Consider `Cc1ncsc1C(=O)N(Cc1cc(=O)[nH]c2ccccc12)c1cccc(Cl)c1`, for which the inhibition was less than 50%.

As for `Cc1ncsc1C(=O)N(Cc1cc(=O)[nH]c2c(F)cccc12)c1cccc(C#N)c1`, the inhibition worked out at 2.7%.

On to `Cc1ncsc1C(=O)N(Cc1cc(=O)[nH]c2c(F)cccc12)c1ccc(Cl)cc1`, for which the inhibition is less than 50%.

Take `Cc1cccc(N(Cc2cc(=O)[nH]c3c(F)cccc23)C(=O)c2scnc2C)c1`: the inhibition was less than 50%.

For the molecule `COc1cccc(N(Cc2cc(=O)[nH]c3c(F)cccc23)C(=O)c2scnc2C)c1`, the inhibition was less than 50%.

Regarding `Cc1ncsc1C(=O)N(Cc1cncc2c(F)c(F)ccc12)c1cccc(Cl)c1`, the inhibition was less than 50%.
